Drawing on ChEMBL document CHEMBL1153592, “1,8-Naphthyridine-3-carboxamide derivatives with anticancer and anti-inflammatory activity” (Eur J Med Chem, 2009), this text covers Activity for 5 compounds.

Calls of active or inactive are those of the source. The calls are words filed in the database; no cut-off is given here.

In one data set the test system is DU-145. The data set is described as follows: Cytotoxicity against human DU145 cells at 10 uM after 72 hrs by MTT assay. Format: functional, cell-based. The essentials:
(§1)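 Three-day MTT screen with 5000–10,000 cells/well and 72 h compound exposure at the top screening concentration. After 3 h of MTT uptake, lysis with 10% SDS–0.01 N HCl, then A540 read after 1 h. % cytotoxicity = (1 − X/R1)×100, where X is treated minus blank absorbance and R1 is untreated control absorbance.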
(Tetrazolium dyes change colour on reduction, which living cells bring about.)

The nature of data set [1]: Cytotoxicity against mouse NIH/3T3 cells at 10 uM after 72 hrs by MTT assay. Format: cell-based. Conditions: nih3t3, 72 h. The essentials: as §1
In a further data set the test system is SW-620. The data set is described as follows: Cytotoxicity against human SW620 cells at 10 uM after 72 hrs by MTT assay. Format: functional, cell-based. The essentials: as §1
For a further data set, the system named is HBL-100. Put plainly: Cytotoxicity against human HBL100 cells at 10 uM after 72 hrs by MTT assay. Format: functional, cell-based. The method in brief:
as §1

Another data set has as its system PA-1. Put plainly: Cytotoxicity against human PA1 cells at 10 uM after 72 hrs by MTT assay. In kind it is functional, cell-based. The method in brief:
as §1

The next data set has as its system K562. Put plainly: Cytotoxicity against human K562 cells at 10 uM after 72 hrs by MTT assay. Format: functional, cell-based. The essentials:
as §1

The subject of a further data set is MIA PaCa-2. Put plainly: Cytotoxicity against human MIAPaCa2 cells at 10 uM after 72 hrs by MTT assay. Format: functional, cell-based. The essentials: as §1
The next data set relates to KB. The data set is described as follows: Cytotoxicity against human KB cells at 10 uM after 72 hrs by MTT assay. In kind it is functional, cell-based. The essentials:
as §1

In another data set the test system is A549. The data set is described as follows: Cytotoxicity against human A549 cells at 10 uM after 72 hrs by MTT assay. Format: functional, cell-based. The essentials: as §1
A further data set has as its system ECV-304. The data set is described as follows: Cytotoxicity against human ECV304 cells at 10 uM after 72 hrs by MTT assay. In kind it is functional, cell-based. The essentials:
as §1

`C#CCn1cc(C(=O)NC(C(=O)NC2CCCCC2)c2ccccc2)c(=O)c2ccc(Cl)nc21` (stereo not given): the result in the data set on DU-145, in the data set on SW-620, with HBL-100, in the data set with PA-1, in the data set on K562 and in the data set with MIA PaCa-2 was inactive. The result with KB, in the data set with A549 and with ECV-304 was inactive. Besides, the Activity result in data set [1] is recorded as “Not Active”.

For the compound `C#CCn1cc(C(=O)NC(C(=O)Nc2ccccc2)c2ccccc2)c(=O)c2cc(F)c(N3CCCC3)nc21` (stereo not given), the result with DU-145, in the data set on SW-620, with HBL-100, with PA-1, in the data set with K562 and in the data set with MIA PaCa-2 was inactive. In addition, the outcome in the data set on KB, with A549 and in the data set on ECV-304 was inactive. Moreover, in [1], the Activity result was “Not Active”.

For the compound `C#CCn1cc(C(=O)NC(C(=O)NC2CCCCC2)c2ccccc2)c(=O)c2cccnc21` (stereo not given), the result in the data set on DU-145, with SW-620, with HBL-100, with PA-1, in the data set with K562 and in the data set with MIA PaCa-2 was inactive. Also, the result in the data set on KB, with A549 and in the data set with ECV-304 was inactive. In data set [1], the Activity result is “Not Active”.

With `C#CCn1cc(C(=O)NC(CC(=O)NC2CCCCC2)c2ccccc2)c(=O)c2cccnc21` (stereo not given), the outcome with DU-145, in the data set with SW-620, in the data set with HBL-100, in the data set with PA-1, in the data set on K562 and in the data set with MIA PaCa-2 was inactive. Besides, the outcome in the data set on KB, in the data set with A549 and in the data set with ECV-304 was inactive. Also, the Activity entry in data set [1] was “Not Active”.

As to `C#CCn1cc(C(=O)NC(C(=O)NC2CCCC2)c2ccccc2)c(=O)c2ccc(Cl)nc21` (stereo not given), the outcome with DU-145, in the data set with SW-620, with HBL-100, with PA-1, with K562 and with MIA PaCa-2 was inactive. For the same compound, the result in the data set with KB, in the data set on A549 and with ECV-304 was inactive. For the same compound, the Activity entry in data set [1] is reported as “Not Active”.
